KLK7 zymogen act: proKLK7 (human) activation, primary screen; P49862; purified proKLK7, EDANS-DABCYL substrate fluorescence; 100% is mature enzyme control, 0% vehicle; activation, % at 7 µM; 0.9% of 370,000 active; AID 652039;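 active = activation above the mean of all tested compounds plus 3 SD, computed per campaign excluding outliers beyond control limits, cut at about 13% in these data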
Target sequence (P49862 whole entry, looked up): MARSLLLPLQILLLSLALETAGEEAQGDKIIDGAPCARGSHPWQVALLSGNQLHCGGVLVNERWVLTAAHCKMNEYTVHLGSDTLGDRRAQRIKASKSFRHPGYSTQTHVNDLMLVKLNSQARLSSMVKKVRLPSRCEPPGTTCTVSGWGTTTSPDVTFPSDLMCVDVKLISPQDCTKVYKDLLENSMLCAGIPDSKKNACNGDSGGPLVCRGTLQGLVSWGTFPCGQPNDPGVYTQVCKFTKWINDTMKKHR
DDE Tn7 FP inh: DD(E)-Tn7 binding inhibition, primary FP screen | FP displacement of FITC-Tn7 peptide from fibrin DD(E); 0% = median of compound wells per plate | AID 720508 | 0.13% of 370,000 active | inhibition, % at 8.3 µM;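 active = inhibition above the mean of compounds falling within the control limits plus 3 SD of them, cut at about 14% in these data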;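 also: 0% = plate median of compound wells and 100% = 10 µM Aha-Tn7 peptide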
Target sequence (P02675 whole entry, looked up): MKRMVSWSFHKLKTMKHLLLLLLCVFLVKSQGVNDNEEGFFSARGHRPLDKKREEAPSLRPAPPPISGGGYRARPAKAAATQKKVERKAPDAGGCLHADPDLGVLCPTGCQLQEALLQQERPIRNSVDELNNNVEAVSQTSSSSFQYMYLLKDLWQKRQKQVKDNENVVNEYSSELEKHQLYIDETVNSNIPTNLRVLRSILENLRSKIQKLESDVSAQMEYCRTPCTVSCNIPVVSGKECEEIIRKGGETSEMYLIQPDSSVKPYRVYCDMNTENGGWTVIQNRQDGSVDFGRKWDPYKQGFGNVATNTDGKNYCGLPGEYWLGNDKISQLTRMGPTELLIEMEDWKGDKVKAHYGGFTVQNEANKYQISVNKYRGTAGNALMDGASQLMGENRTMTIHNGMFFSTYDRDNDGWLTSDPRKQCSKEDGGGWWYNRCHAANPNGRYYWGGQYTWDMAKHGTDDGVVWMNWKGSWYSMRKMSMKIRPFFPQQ
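Assay system: Fibrin-DD(E) protein isolated from polymerized human fibrin clots; read-out basis: percent inhibition; medium: Tris/NaCl/CaCl2 buffer, pH 7.8; signal: FP measurement; incubation: 10 min plus 3 h, room temperature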
NRP1-CendR mod: modulators of CendR peptide binding to human neuropilin-1; inhibition, % at 25 µM; O14786; AID 602438; 0.85% of 360,000 active; FAM-RPARPAR peptide binding to NRP-1, fluorescence polarization;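 active = inhibition or corrected inhibition above about 18%, plus a signal ratio from 0.5 to 1.5, limit read from the data, passing the limit was not always enough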
CRFBP-R2 block: CRF-BP/CRF-R2 complex antagonism; HEK293 CRF-R2/CRF-BP, CRF-induced calcium fluorescence; inhibition, % at 11.8 µM; 0.59% of 350,000 active;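 active = inhibition of the ligand-induced calcium signal above about 50% at the single tested concentration, limit read from the data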
Tn6 DDE FP: inhibitors of Tn6 peptide binding to human fibrin DD(E) | P02675 | Fibrin DD(E) TRITC-Tn6 fluorescence polarization displacement | 0.21% of 370,000 active | inhibition, % at 8.3 µM;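 active = inhibition above a per-campaign cutoff: mean of compounds within control limits plus 3 SD, cut at about 15% in these data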;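 also: 0% = median of all compound wells on the plate and 100% = blocking peptide control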
CRFR2-BP ag: agonists of human CRF-binding protein/CRF-R2 receptor complex; HEK293 CRF-R2/CRF-BP, calcium dye fluorescence (FLIPR); percent of saturating CRF peptide response; activation, % at 13.2 µM; 0.46% of 350,000 active;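 active = activation of at least 50%, plus an integration ratio under a set limit after plate pattern correction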;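 also: plate controls were neutral control wells without compound for no effect and CRF at EC100 for full effect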
DDE Tn6 FP ctr: counter-screen for inhibitors of Tn6 peptide binding to fibrin DD(E); shares compounds with Tn6 DDE FP; TRITC-Tn6 fluorescence polarization displacement; 0% = median of compound wells, not DMSO; inhibition, % at 8.3 µM; 2% of 680 active; AID 720621;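 active = inhibition above the mean of test compounds lying between the control limits plus 3 SD of those, cut at about 14% in these data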;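 also: 0% = median of compound wells and 100% = wells with Aha-Tn7 blocking peptide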
DDE Tn6 confirm: DD(E)-Tn6 binding inhibition, FP confirmation; shares compounds with Tn6 DDE FP; FP displacement of TRITC-Tn6 peptide from DD(E); 0% = per-plate median of test wells; inhibition, % at 8.3 µM; 10% of 680 active; AID 720631;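 active = inhibition above the mean of compounds lying within the control limits plus 3 SD, cut at about 16% in these data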;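 also: 100% = high control wells holding a competing inhibitor peptide at 10 µM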
The depositor's hits bear a star; / = not tested or not shown. Shown are actives, neighbours in structure and some others; about 2.9% of the full set was active somewhere.

SMILES	KLK7 zymogen act	DDE Tn7 FP inh	NRP1-CendR mod	CRFBP-R2 block	Tn6 DDE FP	CRFR2-BP ag	DDE Tn6 FP ctr	DDE Tn6 confirm
CC1CCN(CCCNS(=O)(=O)c2cc3c(cc2Br)CCN3C(=O)C2CC2)CC1	0.1	-1.5	/	/	7.4	/	/	/
COc1cccc(/C=C2\SC(=S)N(NS(=O)(=O)c3ccc(C)cc3)C2=O)c1OC	-0.4	0.5	-21.1	/	-5.4	/	/	/
COc1cc(OC)c2c(-c3ccccc3)cc(=O)oc2c1C(CCN1CCCCC1)c1ccc(N(C)C)cc1 (stereo not drawn)	/	/	2.6	-22.2	/	7.9	/	/
CC(C)C1OC2(C)OC(=N)C1(C#N)C(C#N)(C#N)C2c1ccccc1 (stereo not drawn)	4.8	9.3	-13.8	-72.4	20.2*	62.5*	-2.9	2.4
Cc1ccccc1NS(=O)(=O)c1ccc(OCCNS(C)(=O)=O)cc1	0.0	1.1	1.5	-32.5	17.4*	23.4	-7.7	-12.7
CCNC(=O)/C(C#N)=C/c1c(N2CCN(c3ccc(OC)cc3)CC2)nc2c(C)cccn2c1=O	1.4	5.4	1.4	-49.9	-8.1	0.5	/	/
Cc1ccc(-c2csc3nc4cc(C(=O)NC5CCC(O)CC5)ccc4c(=O)n23)cc1 (stereo not drawn)	-11.2	-1.6	-8.5	-2.6	17.3*	-0.7	-7.0	-13.7
CC1CC(C)CN(S(=O)(=O)c2ccc3c(c2)oc(=O)n3CC(=O)N(C)Cc2ccccc2)C1 (stereo not drawn)	0.0	2.7	-6.2	24.0	15.2*	-0.8	0.5	-4.2
O=C(NC1CCCCN(Cc2cccc(Cl)c2)C1=O)c1ccc2ccccc2c1 (stereo not drawn)	1.8	-5.2	/	/	9.7	/	/	/
C#CCCC(=O)O[C@H]1CCC[C@@]2(C(=O)N(Cc3ccccc3)c3ccccc32)[C@H]1NC(=O)CCc1ccccc1	0.4	-4.9	/	/	-0.7	/	/	/
CC[C@@H](C(=O)[C@@H](C)[C@@H](O)[C@H](C)[C@@H]1O[C@@H]([C@@H](CC)C(=O)O)CC[C@@H]1C)[C@H]1O[C@]2(C=C[C@@H](O)[C@]3(CC[C@@](C)([C@H]4CC[C@](O)(CC)[C@H](C)O4)O3)O2)[C@H](C)C[C@@H]1C	0.5	1.4	7.1	4.9	-2.2	2.6	/	/
CC(=O)Nc1ccccc1OCC(=O)NC(C)c1ccccc1 (stereo not drawn)	0.1	0.6	0.2	7.4	1.2	-2.3	/	/
O=C1N/C(=C/c2ccc(N3CCCC3)cc2)C(=O)N1c1ccccc1	0.0	-4.1	-39.4	-25.4	-0.8	20.8	/	/
CCc1ccc(OCC(=O)Nc2ccc3oc(=O)ccc3c2)cc1	-0.9	6.4	15.9	5.8	17.3*	-0.4	5.5	-1.8
CCOC(=O)CC[C@@H]1CC[C@]2(CCCN(C(=O)c3ccccc3)C2)O1	-0.1	-7.3	/	/	-2.2	/	/	/
CCCS(=O)(=O)NC(=O)C1(C)CCN(C(=O)c2cccc(OC(F)(F)F)c2)C1 (stereo not drawn)	-0.8	4.2	0.1	/	15.3*	/	-7.7	-8.1
O=C(O)c1ccc(/C=N/N2CCN(C3c4ccccc4-c4ccccc43)CC2)cc1	0.0	2.4	-2.5	17.2	-10.5	-6.0	/	/
CCOc1ccc(S(=O)(=O)NCCC(=O)NCCOc2ccccc2OC)cc1	0.6	0.3	-6.9	3.3	22.2*	-3.8	1.1	1.7
CC(=O)N(Cc1ccccc1)c1nccs1	0.8	-5.2	/	/	2.4	/	/	/
O=S(=O)(O)c1cc(Cl)cc(N=Nc2ccc(O)cc2O)c1O	1.1	10.0	-18.0	-16.6	23.0*	1.8	1.9	29.8*
COCCCNC(=O)C[C@H]1C[C@@]2(C(=O)OC)C(=C[C@H](C3CCCC3)O[C@@H]2C)N(Cc2ccco2)C1=O	0.0	3.3	/	/	10.0	/	/	/
CCOC(=O)N1CCN(C(=O)C[C@H]2C(=O)N(CCCOC)C3=CCCC[C@@]32C(=O)OCC)CC1	-0.6	-5.6	/	/	15.3*	/	1.2	1.8
CC(=NN1CCN(c2ccccn2)CC1)c1ccccc1O	1.1	-2.5	/	/	2.2	/	/	/
O=C(NCc1ccc(Cl)cc1)C1CCC(CNc2c(N3CCCCC3)c(=O)c2=O)CC1 (stereo not drawn)	0.3	-8.2	-3.1	-9.5	16.3*	-1.5	8.4	3.9
O=C(COC(=O)c1ccccc1NC(=O)c1ccccc1)c1cccc([N+](=O)[O-])c1	0.1	3.0	-17.8	21.5	16.8*	-3.2	2.9	5.2
SMILES	KLK7 zymogen act	DDE Tn7 FP inh	NRP1-CendR mod	CRFBP-R2 block	Tn6 DDE FP	CRFR2-BP ag	DDE Tn6 FP ctr	DDE Tn6 confirm
Cn1c(=O)n(C)c2cc(N3CCCC3)c(NC(=O)c3cccc(F)c3)cc21	1.8	6.0	12.8	-5.8	15.4*	0.3	5.5	1.3
O=c1oc2ccccc2cc1-c1nc(-c2cccs2)cs1	-76.7	8.1	132.7	-26.7	1.8	15.4	/	/
CCOC(=O)C(=CNc1ccc(C)cc1C)C(=O)OCC	-1.4	2.6	-0.4	-3.5	15.3*	-0.3	7.9	4.1
O=C(COc1ccccc1)NNC(=S)NC(=O)c1ccccc1	0.1	8.7	8.4	-20.4	-1.7	-1.1	/	/
CCn1c(=S)sc2c(=O)n(-c3ccccc3)c(=S)[nH]c21	0.3	4.1	-2.7	13.9	17.9*	-0.7	7.5	-15.4
CCCCNC(=O)C[C@H]1C[C@@]2(C(=O)OC)C(=C[C@H](C(C)C)O[C@@H]2C2CC2)N(Cc2cccc3ccccc23)C1=O	-0.4	0.1	/	/	-1.6	/	/	/
C#CCn1c(S(=O)(=O)Cc2ccccc2Cl)nc(-c2ccccc2)c1-c1ccccc1	0.6	-3.4	-7.7	24.6	15.5*	6.4	12.1	8.1
COc1ccc(NC(=O)C2CCCN2C(=O)NC2CCCCC2)cc1 (stereo not drawn)	-0.2	0.8	6.5	10.0	17.4*	-0.1	-0.4	-5.0
COc1ccc(CNC(=O)COc2cc3c(c4oc(=O)cc(C)c24)CCC(C)(C)O3)cc1	-21.9	4.3	-8.9	18.1	-0.6	0.7	/	/
CC1CCN(c2c3c(nc4ncnn24)CCCC3)CC1	0.7	-4.3	/	/	-0.9	/	/	/
C[C@@H]1COc2cc(F)ccc2S(=O)(=O)N1C	0.2	3.0	/	/	4.2	/	/	/
CC(C)(C)NC(=O)C(c1ccccn1)N(C(=O)c1csnn1)C1CCCCC1 (stereo not drawn)	-0.2	-3.4	-10.1	2.5	-2.9	-1.1	/	/
Cc1cc2ccccc2cc1CN1CCCCC1	-0.3	5.2	3.6	-15.2	16.3*	0.0	-3.8	-4.2
CCn1c(C)c(C2=CCN(S(=O)(=O)c3ccc(C)cc3)CC2)c2ccccc21	0.0	3.4	-97.2	-44.3	24.6*	12.5	4.5	7.9
CCOc1ccccc1NC(=O)NCc1ccccn1	0.5	3.2	11.3	3.6	19.0*	-0.9	8.0	5.1
O=C(C1CCN(S(=O)(=O)c2ccccc2)CC1)N1CCN(c2ccccc2)CC1	-0.2	6.2	11.2	5.5	15.4*	1.3	-1.0	-1.2
CCCCCOCC1CC(C/C(C)=N/NC(N)=S)C(=O)O1 (stereo not drawn)	-0.5	10.2	-2.9	4.6	15.5*	0.3	-1.3	-11.3

Screening results deposited in PubChem by several laboratories.
